Data on 14 compounds can be found in ChEMBL document CHEMBL1932935, “Synthesis and biological effects of some kynurenic acid analogs” (Bioorg Med Chem, 2011).

Data set [1] deals with Mus musculus. The experiment in a line: Toxicity in C57/BL6 mouse assessed as decrease in number of rearings dosed intraperitoneally equimolar to 200 mg/kg KYNA-1 for 9 days measured after 2 hrs post last dose by open field test. The class given is organism-based, C57Bl/6. On the set-up: dose 200 mg/kg, route intraperitoneal. As to conditions: in vivo, ip. In outline:
(§1)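 Six-week-old male C57Bl/6 mice, dosed ip once daily at 5 mL/kg in distilled water adjusted to pH 6.5; saline controls. Acute testing was 2 h after a single dose; chronic testing was on day 9, 2 h after the last of 9 daily doses. Each mouse was placed in a black open-field box (48×48×40 cm) and video-tracked for 5 min, scoring ambulation time, mean velocity and rearings.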

Data set [2] has as its system Mus musculus. Description: Toxicity in C57/BL6 mouse assessed as decrease in number of rearings dosed intraperitoneally equimolar to 200 mg/kg KYNA-1 as single dose measured after 2 hrs by open field test. The class given is organism-based, C57Bl/6. On the set-up: dose 200 mg/kg, route intraperitoneal. The conditions noted are these: in vivo, ip. In outline: as §1

Data set [3] concerns Mus musculus. The experiment in a line: Toxicity in C57/BL6 mouse assessed as effect on movement velocity dosed intraperitoneally equimolar to 200 mg/kg KYNA-1 for 9 days measured after 2 hrs post last dose by open field test. The conditions noted are these: in vivo, ip. The format is organism-based, C57Bl/6. Set-up: dose 200 mg/kg, route intraperitoneal. In outline: as §1

A further data set relates to Hippocampus. Description: Antiexcitatory activity in rat hippocampus pyramidal CA1 region assessed as reduction in field excitatory postsynaptic potential at 16 uM by electrophysiologic method. The format is functional. In outline:
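Acute rat hippocampal slices; recording solution ACSF with 3 mM CaCl2 and 1.5 mM MgSO4, 1.5–2 mL/min flow, 34 °C. Schaffer collaterals stimulated; fEPSP amplitude recorded in CA1 pyramidal layer before, during and after bath application of compound in ACSF. Amplitudes normalized to 10-min control period; four slices per compound.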

For data set [4], the system named is Mus musculus. Description: Toxicity in C57/BL6 mouse assessed as effect on ambulation time dosed intraperitoneally equimolar to 200 mg/kg KYNA-1 for 9 days measured after 2 hrs post last dose by open field test. The format is organism-based, C57Bl/6. Set-up: dose 200 mg/kg, route intraperitoneal. The conditions noted are these: in vivo, ip. In outline: as §1

Data set [5] relates to Mus musculus. Description: Toxicity in C57/BL6 mouse assessed as effect on ambulation time dosed intraperitoneally equimolar to 200 mg/kg KYNA-1 as single dose measured after 2 hrs by open field test. Set-up: dose 200 mg/kg, route intraperitoneal. As to conditions: in vivo, ip. The class given is organism-based, C57Bl/6. In outline:
as §1

In data set [6] the test system is Mus musculus. Description: Toxicity in C57/BL6 mouse assessed as effect on movement velocity dosed intraperitoneally equimolar to 200 mg/kg KYNA-1 as single dose measured after 2 hrs by open field test. As to conditions: in vivo, ip. On the set-up: dose 200 mg/kg, route intraperitoneal. The class given is organism-based, C57Bl/6. In outline: as §1
Data set [7] deals with Rattus norvegicus. Description: Inhibition of NMDA in intraperitoneally dosed Wistar rat hippocampus pyramidal CA1 region assessed as reduction in amplitude of population spike by electrophysologic method. The class given is functional, organism-based.
Data set [8] has as its system Mus musculus. The experiment in a line: Toxicity in C57/BL6 mouse assessed as effect on movement velocity at 200 mg/kg, ip for 9 days measured after 2 hrs post last dose by open field test. The class given is organism-based, C57Bl/6. On the set-up: dose 200 mg/kg, route intraperitoneal. As to conditions: in vivo. In outline:
as §1

Data set [9] has as its system Rattus norvegicus. The experiment in a line: Inhibition of NMDA in Wistar rat hippocampus pyramidal CA1 region assessed as reduction in amplitude of population spike at 200 mg/kg/day, ip measured up to 60 mins by electrophysologic method. The format is functional. The conditions noted are these: 1 h, read-out: INH, route intraperitoneal.
Data set [10] concerns Mus musculus. Description: Toxicity in C57/BL6 mouse assessed as effect on ambulation time at 200 mg/kg, ip administered as single dose measured after 2 hrs by open field test. As to conditions: in vivo. Set-up: dose 200 mg/kg, route intraperitoneal. The format is organism-based, C57Bl/6. In outline:
as §1

For data set [11], the system named is Mus musculus. Description: Toxicity in C57/BL6 mouse assessed as effect on ambulation time at 200 mg/kg, ip for 9 days measured after 2 hrs post last dose by open field test. Set-up: dose 200 mg/kg, route intraperitoneal. The conditions noted are these: in vivo. The format is organism-based, C57Bl/6. In outline:
as §1

For data set [12], the system named is Mus musculus. The experiment in a line: Toxicity in C57/BL6 mouse assessed as decrease in number of rearings at 200 mg/kg, ip administered as single dose measured after 2 hrs by open field test. The class given is organism-based, C57Bl/6. Set-up: dose 200 mg/kg, route intraperitoneal. The conditions noted are these: in vivo. In outline: as §1
Data set [13] has as its system Mus musculus. Description: Toxicity in C57/BL6 mouse assessed as decrease in number of rearings at 200 mg/kg, ip for 9 days measured after 2 hrs post last dose by open field test. Set-up: dose 200 mg/kg, route intraperitoneal. The conditions noted are these: in vivo. The format is organism-based, C57Bl/6. In outline: as §1
In data set [14] the test system is Rattus norvegicus. Description: Inhibition of NMDA in Wistar rat hippocampus pyramidal CA1 region assessed as reduction in amplitude of population spike at 200 mg/kg/day, ip up to 90 mins by electrophysologic method. The class given is functional. As to conditions: 1.5 h, read-out: INH, route intraperitoneal.
The subject of data set [15] is Mus musculus. Description: Toxicity in C57/BL6 mouse assessed as effect on movement velocity at 200 mg/kg, ip administered as single dose measured after 2 hrs by open field test. The format is organism-based, C57Bl/6. On the set-up: dose 200 mg/kg, route intraperitoneal. The conditions noted are these: in vivo. In outline: as §1

Activity calls are given as the source filed them. The calls are words filed in the database; no cut-off is given here.

With `Nc1ccccc1C(=O)C[C@H](N)C(=O)O.O=S(=O)(O)O`, the Activity entry is recorded as “Toxic” in the data set with Mus musculus [1]; “Toxic” in the data set on Mus musculus [2]; “Non-toxic” in the data set with Mus musculus [3]; “Non-toxic” with Mus musculus [4]; “Non-toxic” in the data set on Mus musculus [5]; “Non-toxic” in the data set with Mus musculus [6]. The outcome with Hippocampus was inactive.
For the compound `O=C(c1cc(=O)c2ccccc2[nH]1)N1CCN(Cc2ccccc2)CC1`, the result with Hippocampus was inactive.
On to `O=C(NCCN1CCOCC1)c1cc(=O)c2ccccc2[nH]1`, for which the outcome in the data set with Hippocampus was inactive.
As for `CN(C)CCCNC(=O)c1cc(=O)c2ccccc2[nH]1`, the result in the data set with Hippocampus was inactive. Besides, the inhibition entry with Rattus norvegicus [7] is “inactive”.
As to `CCN(CC)CCNC(=O)c1cc(=O)c2ccccc2[nH]1`, the outcome in the data set with Hippocampus was inactive.
As to `O=C(NCCN1CCCC1)c1cc(=O)c2ccccc2[nH]1`, the outcome with Hippocampus was inactive.
On to `O=C(O)c1cc(=O)c2ccccc2[nH]1` [TRANSTORINE], for which the Activity in the data set with Hippocampus worked out at 70%.
`Cl.O=C(NCCN1CCCC1)c1cc(O)c2ccccc2n1`: the Activity entry in the data set with Mus musculus [1], in the data set with Mus musculus [2], in the data set with Mus musculus [3], with Mus musculus [4], with Mus musculus [5] and in the data set with Mus musculus [6] was “Non-toxic” in each case.
With `CN(C)CCCNC(=O)c1cc(O)c2ccccc2n1.Cl`, the Activity result with Mus musculus [1], in the data set on Mus musculus [2], with Mus musculus [3], in the data set on Mus musculus [4], with Mus musculus [5] and in the data set on Mus musculus [6] was “Non-toxic” throughout.
With `O=C(c1cc(=O)c2ccccc2[nH]1)N1CCNCC1`, the outcome in the data set on Hippocampus was inactive.
The same measure, in the same setting: under `CN1CCN(C(=O)c2cc(=O)c3ccccc3[nH]2)CC1` stands “inactive”; under `O=C(NCCN1CCCCC1)c1cc(=O)c2ccccc2[nH]1`, “inactive”.
With `CN(C)CCNC(=O)c1cc(O)c2ccccc2n1.Cl`, the Activity result was “Non-toxic” in the data set with Mus musculus [8]; 50% in the data set with Hippocampus; “Non-toxic” in the data set on Mus musculus [10]; “Non-toxic” with Mus musculus [11]; “Toxic” in the data set with Mus musculus [12]; “Non-toxic” in the data set with Mus musculus [13]. Besides, the Activity result with Mus musculus [15] is listed as “Non-toxic”. In addition, the inhibition in vivo at 200 mg/kg/day with Rattus norvegicus [9] came out at 25%; in the data set on Rattus norvegicus [14] it was 30%.
With `CN1CCCCC1CNC(=O)c1cc(=O)c2ccccc2[nH]1` (centres undefined), in the data set with Hippocampus, the result was inactive.
